Reference: ChEMBL document CHEMBL2176942 (J Med Chem, 2012)
Blank lines part the entries; values can stand above or below the compound they belong to.

Legend:
[1] = in vitro; details: rat
[2] = in vitro; details: human
[3] = Permeability across human Caco2 cells at pH 7.4; assay type: ADME, cell-based; details: Caco-2, pH 7.4, read-out: permeability
How it was run: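 Caco-2 permeability run without BSA, with both chambers at pH 7.4; values are the average of at least two determinations.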

[4] = Half life in rhesus monkey at 2 mg/kg, iv; assay type: ADME, organism-based, Macaca mulatta; design: dose 2 mg/kg, route intravenous; details: in vivo
How it was run: (§1)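 Rhesus monkeys fasted overnight, then dosed iv at 2 mg/kg in 70% PEG400 or orally at 10 mg/kg as a suspension in 0.3% Tween-80 and 0.5% Methocel. Plasma was kept frozen at about −20 °C, extracted by solid-phase extraction and assayed by HPLC-UV against blank-plasma standards (LOQ 6 ng/mL). Parameters came from noncompartmental analysis.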

[5] = AUC in rhesus monkey at 10 mg/kg, po; assay type: ADME, organism-based, Macaca mulatta; design: dose 10 mg/kg, route oral; details: plasma
How it was run: (§2)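 Fasted overnight, then dosed orally at 10 mg/kg as a suspension in 0.3% Tween-80 and 0.5% Methocel. Blood kept on ice and centrifuged at 4 °C; plasma stored at about −20 °C. Solid-phase extraction, then HPLC with UV diode-array detection (200–400 nm) quantified by peak height against blank-plasma standards (LOQ 6 ng/mL). AUC from noncompartmental analysis.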

[6] = Half life in dog at 2 mg/kg, iv; assay type: ADME, organism-based, Canis lupus familiaris; design: dose 2 mg/kg, route intravenous; details: in vivo
How it was run: (§3)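 Dogs starved overnight, then dosed 2 mg/kg iv in 70% PEG400 or 10 mg/kg orally as a suspension in 0.3% Tween-80/0.5% Methocel. Plasma was extracted by solid phase and quantified by HPLC with UV diode-array detection (LOQ 6 ng/mL). Parameters came from noncompartmental analysis.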

[7] = Mean residence time in dog at 10 mg/kg, po; assay type: ADME, organism-based, Canis lupus familiaris; design: dose 10 mg/kg, route oral; details: in vivo
How it was run: as §3

[8] = Mean residence time in rhesus monkey at 10 mg/kg, po; assay type: ADME, organism-based, Macaca mulatta; design: dose 10 mg/kg, route oral; details: in vivo
How it was run: as §1

[9] = Half life in rat at 2 mg/kg, iv; assay type: ADME, organism-based; design: dose 2 mg/kg, route intravenous; details: in vivo
How it was run: (§4)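 Rats starved overnight, then given 10 mg/kg po as a suspension in 0.3% Tween-80 and 0.5% Methocel, or 2 mg/kg iv in 70% PEG400. Plasma was solid-phase extracted and assayed by HPLC-UV (LOQ 6 ng/mL, calibration in blank plasma). Parameters were derived by noncompartmental analysis.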

[10] = Volume of distribution at steady state in rhesus monkey at 2 mg/kg, iv; assay type: ADME, organism-based, Macaca mulatta; design: dose 2 mg/kg, route intravenous; details: in vivo, read-out: Vdss
How it was run: as §1

[11] = AUC in dog at 10 mg/kg, po; assay type: ADME, organism-based, Canis lupus familiaris; design: dose 10 mg/kg, route oral; details: plasma
How it was run: as §2

[12] = Oral bioavailability in rat; assay type: ADME, organism-based; details: in vivo
How it was run: as §4

[13] = Volume of distribution at steady state in rat at 2 mg/kg, iv; assay type: ADME, organism-based; design: dose 2 mg/kg, route intravenous; details: in vivo, read-out: Vdss
How it was run: as §4

[14] = Cmax in rhesus monkey at 10 mg/kg, po; assay type: ADME, organism-based, Macaca mulatta; design: dose 10 mg/kg, route oral; details: in vivo
How it was run: as §1

[15] = AUC in rat at 10 mg/kg, po; assay type: ADME, organism-based; design: dose 10 mg/kg, route oral; details: plasma
How it was run: as §4

[16] = Volume of distribution at steady state in dog at 2 mg/kg, iv; assay type: ADME, organism-based, Canis lupus familiaris; design: dose 2 mg/kg, route intravenous; details: in vivo, read-out: Vdss
How it was run: as §3

[17] = Cmax in rat at 10 mg/kg, po; assay type: ADME, organism-based; design: dose 10 mg/kg, route oral; details: in vivo
How it was run: as §4

[18] = Oral bioavailability rhesus monkey; assay type: ADME, organism-based, Macaca mulatta; details: in vivo
How it was run: as §1

[19] = Oral bioavailability in dog; assay type: ADME, organism-based, Canis lupus familiaris; details: in vivo
How it was run: as §3

[20] = Mean residence time in rat at 10 mg/kg, po; assay type: ADME, organism-based; design: dose 10 mg/kg, route oral; details: in vivo
How it was run: as §4

[21] = Clearance in rat at 2 mg/kg, iv; assay type: ADME, organism-based; design: dose 2 mg/kg, route intravenous; details: in vivo
[22] = test system: Liver microsomes; experiment: Drug metabolism in rat liver microsomes assessed as formation of metabolite 3-(4-(2-(3-(3-hydroxycyclohexyl)-1-methyl-2-(pyridin-2-yl)-1H-indole-6-carboxamido)-2-methylpropanamido)phenyl)acrylic acid incubated for 30 mins by HPLC/MS method; assay type: ADME, Microsome; details: 0.5 h
[23] = test system: Liver microsomes; experiment: Drug metabolism in human liver microsomes assessed as formation of metabolite 3-(4-(2-(3-(3-hydroxycyclohexyl)-1-methyl-2-(pyridin-2-yl)-1H-indole-6-carboxamido)-2-methylpropanamido)phenyl)acrylic acid incubated for 30 mins by HPLC/MS method; assay type: ADME, Microsome; details: 0.5 h
[24] = Clearance in dog at 2 mg/kg, iv; assay type: ADME, organism-based, Canis lupus familiaris; design: dose 2 mg/kg, route intravenous; details: in vivo
[25] = Cmax in dog at 10 mg/kg, po; assay type: ADME, organism-based, Canis lupus familiaris; design: dose 10 mg/kg, route oral; details: in vivo

SMILES: Cn1c(-c2ccccn2)c(C2CCCC2)c2ccc(C(=O)NC3(C(=O)Nc4ccc(/C=C/C(=O)O)cc4)CCC3)cc21 [BILB-1941]
half-life [4]: 1.7 h
AUC [5]: 20.5 µM·h
half-life [6]: 4.3 h
MRT [7]: 5.4 h
MRT [8]: 2.9 h
half-life [9]: 1.5 h
Vd [10]: 0.7 L/kg
AUC [11]: 99 µM·h
bioavailability [12]: 59%
Vd [13]: 0.48 L/kg
half-life ([1]; microsomes): 0.517 h
half-life ([2]; microsomes): 1.42 h
Cmax [14]: 6.4 µM
AUC [15]: 22.7 µM·h
Papp [3]: 11.2 ×10⁻⁶ cm/s
Vd [16]: 0.54 L/kg
Cmax [17]: 7.5 µM
bioavailability [18]: 70%
bioavailability [19]: 64%
MRT [20]: 4.1 h

SMILES: Cn1c(-c2ccc(Cl)cn2)c(C2CCCC2)c2ccc(C(=O)NC(C)(C)C(=O)Nc3ccc(/C=C/C(=O)O)cc3)cc21
half-life ([2]; microsomes): 3.93 h
Papp [3]: 1.8 ×10⁻⁶ cm/s

SMILES: Cn1c(-c2cccc(N)n2)c(C2CCCC2)c2ccc(C(=O)NC3(C(=O)Nc4ccc(/C=C/C(=O)O)cc4)CCC3)cc21
half-life ([1]; liver microsomes): 1.03 h
half-life ([2]; liver microsomes): > 5 h
AUC [15]: 8.4 µM·h
Papp [3]: 1.8 ×10⁻⁶ cm/s
Cmax [17]: 3.7 µM
MRT [20]: 3.4 h

SMILES: Cn1c(-c2ccncc2)c(C2CCCC2)c2ccc(C(=O)NC3(C(=O)Nc4ccc(/C=C/C(=O)O)cc4)CCC3)cc21
half-life ([1]; liver microsomes): 1.15 h
half-life ([2]; liver microsomes): 1.87 h
Papp [3]: 2.9 ×10⁻⁶ cm/s

SMILES: Cn1c(-c2ccccn2)c(C2CCCC2)c2ccc(C(=O)NC(C)(C)C(=O)Nc3ccc(/C=C/C(=O)O)cc3)cc21
half-life [9]: 1.7 h
bioavailability [12]: 46%
Vd [13]: 1.3 L/kg
AUC [15]: 7.2 µM·h
Papp [3]: 6.5 ×10⁻⁶ cm/s
clearance [21]: 18.2 mL/min/kg
Cmax [17]: 6.4 µM
MRT [20]: 1.7 h

SMILES: Cn1c(-c2ccc(Cl)cc2)c(C2CCCC2)c2ccc(C(=O)NC3(C(=O)Nc4ccc(/C=C/C(=O)O)cc4)CCC3)cc21
half-life ([1]; liver microsomes): > 5 h
half-life ([2]; liver microsomes): > 5 h

SMILES: Cn1c(-c2ccc(Cl)cn2)c(C2CCCC2)c2ccc(C(=O)NC3(C(=O)Nc4ccc(/C=C/C(=O)O)cc4)CCCC3)cc21
half-life ([2]; liver microsomes): > 5 h

SMILES: Cn1c(-c2cnccn2)c(C2CCCC2)c2ccc(C(=O)NC3(C(=O)Nc4ccc(/C=C/C(=O)O)cc4)CCC3)cc21
clearance [24]: 4.3 mL/min/kg
half-life [6]: 1.6 h
MRT [7]: 3.9 h
half-life [9]: 2.2 h
AUC [11]: 37.4 µM·h
bioavailability [12]: 41%
Vd [13]: 0.58 L/kg
half-life ([1]; liver microsomes): 0.933 h
half-life ([2]; liver microsomes): 1.6 h
AUC [15]: 17.7 µM·h
Papp [3]: 10 ×10⁻⁶ cm/s
Vd [16]: 0.75 L/kg
clearance [21]: 6.8 mL/min/kg
Cmax [17]: 7.8 µM
bioavailability [19]: 54%
MRT [20]: 2.4 h
Cmax [25]: 10.9 µM

The next lines start with the values.

half-life ([1]; microsomes): 0.4 h
half-life ([2]; microsomes): 0.883 h
Papp [3]: 6.9 ×10⁻⁶ cm/s
SMILES: Cc1ccc(-c2c(C3CCCC3)c3ccc(C(=O)NC4(C(=O)Nc5ccc(/C=C/C(=O)O)cc5)CCC4)cc3n2C)nc1

half-life ([2]; liver microsomes): 1.78 h
Papp [3]: 0.8 ×10⁻⁶ cm/s
SMILES: Cn1c(-c2ccncc2)c(C2CCCC2)c2ccc(C(=O)NC3(C(=O)Nc4ccc(/C=C/C(=O)O)cc4)CCCC3)cc21

half-life ([1]; microsomes): 0.317 h
half-life ([2]; microsomes): 1.6 h
Papp [3]: 12.6 ×10⁻⁶ cm/s
SMILES: Cn1c(-c2ccccn2)c(C2CCCC2)c2ccc(C(=O)NC3(C(=O)Nc4ccc(/C=C/C(=O)O)cc4)CCCC3)cc21

half-life ([2]; liver microsomes): 2.78 h
SMILES: Cn1c(-c2ccc(F)cn2)c(C2CCCC2)c2ccc(C(=O)NC3(C(=O)Nc4ccc(/C=C/C(=O)O)cc4)CCC3)cc21

Drug metabolism [22]: Active
Drug metabolism [23]: Active
SMILES: Cn1c(-c2ccccn2)c(C2CCCCC2)c2ccc(C(=O)NC(C)(C)C(=O)Nc3ccc(/C=C/C(=O)O)cc3)cc21

half-life ([1]; liver microsomes): 1.02 h
half-life ([2]; liver microsomes): 1.58 h
Papp [3]: 1.5 ×10⁻⁶ cm/s
SMILES: COc1ccc(-c2c(C3CCCC3)c3ccc(C(=O)NC4(C(=O)Nc5ccc(/C=C/C(=O)O)cc5)CCC4)cc3n2C)cn1

half-life ([2]; microsomes): 2.7 h
Papp [3]: 7.5 ×10⁻⁶ cm/s
SMILES: Cn1c(-c2ccoc2)c(C2CCCC2)c2ccc(C(=O)NC3(C(=O)Nc4ccc(/C=C/C(=O)O)cc4)CCC3)cc21

half-life ([2]; microsomes): > 5 h
Papp [3]: 2.9 ×10⁻⁶ cm/s
Cmax [17]: 0.09 µM
SMILES: CN1CC[C@@](NC(=O)c2ccc3c(C4CCCC4)c(-c4cccc(N)n4)n(C)c3c2)(C(=O)Nc2ccc(/C=C/C(=O)O)cc2)C1
